Laboratory results from ChEMBL document CHEMBL1157166, “Synthesis, antimalarial activity, structure-activity relationship analysis of thieno-[3,2-b]benzothiazine S,S-dioxide analogs” (2008).

How the values were obtained:
Format in all cases: functional
Plasmodium berghei [1] = assay: Antiparasitic activity as reduced parasitaemia against chloroquine-sensitive Plasmodium berghei ANKA infected NIH mice (Mus musculus) at 20 mg/kg intraperitoneal dose at day 4; parameters: scale not given: the % may be the effect or the level left
Summary of the method: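 Four-day suppressive test in NIH mice (18–22 g) infected ip with 1 × 10⁷ P. berghei. Dosing began 2 h post-infection: 20 mg/kg ip once daily for 4 days, from a 0.1 M DMSO stock diluted in 2% saline–Tween 20. Chloroquine at 25 mg/kg was the positive control. Day-4 parasitemia was read from Giemsa smears as a percentage versus saline-treated controls.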

Plasmodium berghei [2] = assay: Antiparasitic activity against Plasmodium berghei ANKA infected BALB/c mice (Mus musculus) after 18 hrs as reduced hemoglobin proteolysis
Summary of the method: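 Parasite extract: blood from P. berghei ANKA-infected mice (30–70% parasitemia); erythrocytes washed and lysed, then freed parasites freeze–thawed three times. Native mouse hemoglobin was incubated with extract, GSH and 0.2 M acetate buffer pH 5.4, with compound in DMSO, at 37 °C for 18 h. Leupeptin, pepstatin and chloroquine were references. Digestion was judged visually from the 14.4 kDa globin band on SDS–PAGE.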

[3] = target: T1, Histidine-rich protein PFHRP-II (Plasmodium falciparum) (UniProt P05227); assay: Inhibition of beta-hematin formation using synthetic hemin chloride; parameters: concentration or dose not given beside the values; conditions: concentration not given here
T1 sequence (whole entry): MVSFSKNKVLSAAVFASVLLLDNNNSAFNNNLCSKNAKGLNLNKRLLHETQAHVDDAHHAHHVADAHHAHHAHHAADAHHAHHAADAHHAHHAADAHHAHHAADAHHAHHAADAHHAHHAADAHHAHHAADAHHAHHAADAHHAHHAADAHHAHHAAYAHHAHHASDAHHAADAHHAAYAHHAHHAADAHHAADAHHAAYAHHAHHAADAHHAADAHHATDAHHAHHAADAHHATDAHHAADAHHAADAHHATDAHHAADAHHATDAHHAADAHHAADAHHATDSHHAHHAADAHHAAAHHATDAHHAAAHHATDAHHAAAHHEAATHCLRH
Summary of the method: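 Hemin chloride (4 mM in DMSO) was mixed in triplicate with compound in DMSO (50–5 mM as added); water or DMSO served as controls. Acetate buffer (0.2 M, pH 4.4) was added, then incubated at 37 °C for 48 h and centrifuged. The pellet was washed with DMSO, dissolved in 0.2 N NaOH and diluted 1:2 in 0.1 N NaOH. A405 was read and expressed as % inhibition of β-hematin formation.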

Plasmodium berghei [4] = assay: Antiparasitic activity as survival days against chloroquine-sensitive Plasmodium berghei ANKA infected NIH mice (Mus musculus) at 20 mg/kg intraperitoneal dose
Summary of the method: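 NIH mice (18–22 g) infected ip with 1 × 10⁷ P. berghei parasites; dosing started 2 h post-infection. Compound dissolved in DMSO (0.1 M stock), diluted in 2% Saline–Tween 20, given ip at 20 mg/kg once daily for 4 days. Chloroquine 25 mg/kg as positive control; saline-treated mice as untreated controls. Survival time after infection recorded versus control mice.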

Row | Structure (SMILES) | inhibition [3] | Activity (Plasmodium berghei [1]) | inhibition (INH) (Plasmodium berghei [2]) | Survival (Plasmodium berghei [4])
1 | CCOC(=O)c1sc2c(c1N)S(=O)(=O)c1ccc(Cl)cc1N2c1ccccc1 | < 5% | 9.75% | 78.17% | 13 days
2 | CCOC(=O)c1sc2c(c1N)S(=O)(=O)c1ccc(Cl)cc1N2c1ccc(C)cc1 | < 5% | 15.7% | 64.98% | 10.8 days
3 | CCOC(=O)c1sc2c(c1N)S(=O)(=O)c1ccc(Cl)cc1N2c1cc(C)ccc1C | < 5% | 9.4% | 76.81% | 11.42 days
4 | CC(C)CC(=O)N[C@H](C(=O)N[C@H](C(=O)N[C@@H](CC(C)C)[C@@H](O)CC(=O)N[C@@H](C)C(=O)N[C@@H](CC(C)C)[C@@H](O)CC(=O)O)C(C)C)C(C)C [PEPSTATIN] | – | – | 92.94% | –
5 | CCOC(=O)c1sc2c(c1N)S(=O)(=O)c1ccc(Cl)cc1N2c1ccc(Cl)c(Cl)c1 | < 5% | – | <5% | –
6 | CCOC(=O)c1sc2c(c1N)S(=O)(=O)c1cc(Cl)ccc1N2c1cc(C)ccc1C | < 5% | – | 0% | –
7 | CCOC(=O)c1sc2c(c1N)S(=O)(=O)c1ccc(Cl)cc1N2c1ccccc1C | < 5% | 8.7% | 74.36% | 15.5 days
8 | CCOC(=O)c1sc2c(c1N)S(=O)(=O)c1cc(Cl)ccc1N2c1cccc(OC)c1 | < 5% | – | 0% | –
9 | CC(=O)N[C@@H](CC(C)C)C(=O)N[C@@H](CC(C)C)C(=O)N[C@H](C=O)CCCNC(=N)N [LEUPEPTIN] | – | – | 89.06% | –
10 | CCN(CC)CCCC(C)Nc1ccnc2cc(Cl)ccc12 (stereo not drawn) [CHLOROQUINE] | – | 1.31% | 24.12% | 30 days
11 | CCOC(=O)c1sc2c(c1N)S(=O)(=O)c1cc(Cl)ccc1N2c1ccccc1C | < 5% | – | 0% | –
12 | CCOC(=O)c1sc2c(c1N)S(=O)(=O)c1ccc(Cl)cc1N2c1cccc(Cl)c1 | < 5% | – | 0% | –
13 | CCOC(=O)c1sc2c(c1N)S(=O)(=O)c1ccc(Cl)cc1N2c1cccc(OC)c1 | < 5% | 11.6% | 55.96% | 12.16 days
14 | CCOC(=O)c1sc2c(c1N)S(=O)(=O)c1ccc(Cl)cc1N2c1ccc(OC)cc1 | < 5% | 11.21% | 37.01% | 11.6 days

Now from value to compound, other results behind:

Row | inhibition [3] | Structure (SMILES) | Activity (Plasmodium berghei [1]) | inhibition (INH) (Plasmodium berghei [2]) | Survival (Plasmodium berghei [4])
15 | < 5% | CCOC(=O)c1sc2c(c1N)S(=O)(=O)c1cc(Cl)ccc1N2c1cccc(Cl)c1 | – | 0% | –
16 | < 5% | CCOC(=O)c1sc2c(c1N)S(=O)(=O)c1cc(Cl)ccc1N2c1ccc(Cl)c(Cl)c1 | – | 0% | –
17 | < 5% | CCOC(=O)c1sc2c(c1N)S(=O)(=O)c1ccc(Cl)cc1N2c1ccc(Cl)cc1 | – | 0% | –
18 | < 5% | CCOC(=O)c1sc2c(c1N)S(=O)(=O)c1cc(Cl)ccc1N2c1ccc(OC)cc1 | – | 0% | –
19 | < 5% | CCOC(=O)c1sc2c(c1N)S(=O)(=O)c1cc(Cl)ccc1N2c1ccccc1 | – | 0% | –
20 | < 5% | CCOC(=O)c1sc2c(c1N)S(=O)(=O)c1cc(Cl)ccc1N2c1ccc(Cl)cc1 | – | 0% | –
21 | < 5% | CCOC(=O)c1sc2c(c1N)S(=O)(=O)c1cc(Cl)ccc1N2c1ccc(C)cc1 | – | 0% | –
